pPAFAH FP inh: pPAFAH (human) enzyme inhibition; inhibition, % at 3.39 µM; AID 463082; 330,000 tested, 1.5% active; recombinant pPAFAH, FP-rhodamine probe fluorescence polarization;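 active means inhibition above the mean inhibition across the screen plus 3 SD, cut at about 25% in these data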;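 further: inhibitors block binding of the rhodamine activity-based probe so polarization drops; 0% = enzyme with DMSO and 100% = wells lacking pPAFAH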
mABHD4 FP: ABHD4 (mouse) inhibition, primary FP screen. inhibition, % at 8.92 µM. 370,000 tested, 0.54% active. purified mABHD4, FP-Rh probe fluorescence polarization. AID 720543. Q8VD66;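 active means inhibition exceeding the mean over every tested compound plus 3 SD, cut at about 30% in these data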;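 further: 0% = plate median of compound wells and 100% = S159A mutant with DMSO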
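Assay system: mouse ABHD4 enzyme, wild type / Also added: fluorescent activity-based probe FP-Rh / Doses: single nominal dose of 8.92 µM, 0.89% DMSO final / Timing: 45 min compound pre-incubation plus 60 min probe step, 25 °C / Signal: FP readout, ex 525 nm / em 598 nm / Control set: S159A mutant/DMSO as 100%, compound-well median as 0%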
PAFAH2 FP inh: inhibitors of human PAFAH2. Q99487. recombinant PAFAH2, FP-rhodamine activity probe, fluorescence polarization. inhibition, % at 3.39 µM. 340,000 tested, 0.99% active;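 active means inhibition above the mean over all tested compounds plus 3 SD, cut at about 30% in these data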;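 further: inhibitors block probe labeling of enzyme so polarization drops; 0% = enzyme with DMSO and 100% = wells lacking PAFAH2 protein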
HTRA1 inhibitor: HTRA1 (human) protease inhibition; recombinant HTRA1, FP-rhodamine activity-based probe, fluorescence polarization; 340,000 tested, 0.5% active; inhibition, % at 5.96 µM; Q92743; in the data active means inhibition above about 36%;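 further: 0% = enzyme with DMSO and 100% = wells lacking enzyme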
Target sequence (Q92743 whole entry, looked up): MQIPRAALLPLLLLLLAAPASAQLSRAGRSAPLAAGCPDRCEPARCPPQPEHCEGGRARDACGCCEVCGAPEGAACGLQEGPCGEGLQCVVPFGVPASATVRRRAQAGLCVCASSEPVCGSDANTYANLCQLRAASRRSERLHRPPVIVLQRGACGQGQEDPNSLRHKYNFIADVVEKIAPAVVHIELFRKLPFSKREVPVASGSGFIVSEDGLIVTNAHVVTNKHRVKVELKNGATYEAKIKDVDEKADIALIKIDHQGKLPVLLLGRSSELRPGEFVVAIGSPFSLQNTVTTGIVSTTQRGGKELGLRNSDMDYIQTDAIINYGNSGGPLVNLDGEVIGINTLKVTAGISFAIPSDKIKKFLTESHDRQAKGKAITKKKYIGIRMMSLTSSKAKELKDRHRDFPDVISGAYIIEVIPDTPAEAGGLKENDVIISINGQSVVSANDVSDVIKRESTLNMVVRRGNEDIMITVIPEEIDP
PAFAH1B3 FP inh: blocks human PAF acetylhydrolase 1B catalytic subunit 3; inhibition, % at 3.39 µM; Q15102; AID 492972; 340,000 tested, 0.28% active; recombinant PAFAH1B3, FP-rhodamine probe, fluorescence polarization;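 active means inhibition above the screen-wide average of all tested compounds plus 3 SD, cut at about 25% in these data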;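 further: 0% = enzyme with DMSO only and 100% = wells lacking PAFAH1B3 protein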
PAFAH1B2 FP inh: blocks human PAF acetylhydrolase 1b catalytic subunit 2; P68402; recombinant PAFAH1B2, FP-rhodamine activity probe, fluorescence polarization; inhibition, % at 3.39 µM; 340,000 tested, 1.2% active; AID 492953;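 active means inhibition above the mean of all tested compounds plus 3 SD, cut at about 24% in these data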;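 further: 0% = enzyme with DMSO and 100% = wells lacking PAFAH1B2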
An asterisk follows results filed as active; nt = no result shown. Sampled rows, rich in hits. Any-hit rate of the full collection: about 2.8%.

SMILES	pPAFAH FP inh	mABHD4 FP	PAFAH2 FP inh	HTRA1 inhibitor	PAFAH1B3 FP inh	PAFAH1B2 FP inh
COc1cc(CNCCO)cc(Cl)c1OCc1ccc(Cl)cc1Cl	28*	16	7	-1	13	8
O=S(=O)(Nc1ccc2cn[nH]c2c1)c1ccc(Cl)cc1	1	nt	17	3	12	32*
COCC(=O)N1CCN(C(=O)C(=O)c2cccc(C(F)(F)F)c2)CC1	nt	-7	nt	nt	nt	nt
CN(C/C(O)=C(\C#N)c1ccccc1)C1CCCCC1	1	6	8	-2	-4	1
NS(=O)(=O)c1ccc(NS(=O)(=O)c2cccs2)cc1	-3	-7	-2	-5	1	-1
O=C(NCc1ccco1)c1c2c(nc3ccccc13)CCC2	27*	21	15	20	6	4
CCN(CC)C(=O)CC[C@@H]1CC[C@]2(CCCN(C(=O)C3CCCCC3)C2)O1	nt	-1	nt	nt	nt	nt
COC/C=C/C1=CC2=CC(=O)C(C)(OC(=O)c3cnc4ccccc4n3)C(=O)C2=CN1C1CCCCC1 (configuration not stated)	10	nt	nt	nt	nt	nt
CCOc1ccc(CCNC(=O)CCS(=O)(=O)c2ccc(OC)cc2)cc1OCC	34*	-3	0	6	-2	0
Cc1ccc(C)c(OCCC(=O)OCC(=O)NNC(=O)c2ccccc2)c1	31*	3	0	-3	3	2
CCN(CC)C(=O)CC[C@H]1CC[C@]2(CCCN(c3ccccc3)C2)O1	nt	-5	nt	nt	nt	nt
C[C@@H]1COC(=O)[C@H](Cc2ccc(F)cc2)C/C=C\C[C@@H](CC(=O)NCCO)C(=O)N1	0	-1	1	-1	6	33*
Cc1ccc(NC(=O)c2ccc(Cl)c(S(=O)(=O)N3CCc4ccccc43)c2)nc1	nt	-22	-13	-62	-9	-10
CCN(CC)C(=O)CC[C@@H]1CC[C@]2(CCCN(Cc3ccc(Br)cc3)C2)O1	nt	-7	nt	nt	nt	nt
Cc1cc(C)cc(NC(=O)N2CCN(Cc3nc4ccccc4c(=O)[nH]3)CC2)c1	nt	3	nt	nt	nt	nt
COc1ccc(S(=O)(=O)Nc2ccccc2C)cc1C(=O)N1CCOCC1	26*	-2	8	-7	3	1
COc1cccc(Nc2nc3ccccc3nc2NS(=O)(=O)c2cccs2)c1	32*	18	8	2	-1	11
CCOc1ccc(C(=O)CN2CCN(S(=O)(=O)c3ccc(Cl)cc3)CC2)cc1	-1	-8	-3	-5	6	15
C[C@@H]1ON(C)[C@H]2C[C@H]3c4[nH]c5c(-c6ccc7c(c6)OCO7)cccc5c4CCN3C(=O)[C@@H]12	nt	0	nt	nt	nt	nt
O=S(=O)(c1ccc(Br)cc1)N1CCN=C1SCc1cccnc1	-5	-3	3	4	4	25*
COc1ccc(CNC(=O)CCNS(=O)(=O)c2ccc3[nH]c(=O)oc3c2)cc1	nt	1	nt	nt	nt	nt
COc1ccc(C)cc1NC(=O)c1ccc(NS(=O)(=O)c2cccs2)cc1	32*	-12	6	3	-4	-2
O=C(CCc1ccccc1)N[C@H]1[C@H](O)CCC[C@]12C(=O)N(Cc1ccccc1)c1ccccc12	nt	-6	nt	nt	nt	nt
COc1cc(/C=N\NC(=O)c2ccc(Cn3cc(Br)c([N+](=O)[O-])n3)o2)cc(OC)c1O	27*	8	-2	4	0	1
CN(C)/C=C/C(=O)/C=C/c1cn(-c2ncc(C(F)(F)F)cc2Cl)c2ccccc12	26*	-4	-2	5	2	-4
SMILES	pPAFAH FP inh	mABHD4 FP	PAFAH2 FP inh	HTRA1 inhibitor	PAFAH1B3 FP inh	PAFAH1B2 FP inh
CCCCN(C(=O)c1c(C)[nH]c(C(=O)OCC)c1C)c1ccccc1	2	4	9	-7	-3	28*
O=S(=O)(c1ccc(F)cc1)N1CCN=C1SCc1cccnc1	-2	-3	6	1	2	8
Cc1cc(C)n(-c2ccc(C(=O)OCC(=O)NCc3ccc(F)cc3)cc2)n1	28*	-2	25	-1	3	6
O=C(COC(=O)CCS(=O)(=O)c1ccc(Cl)cc1)NCCc1ccc(Cl)cc1Cl	3	1	-3	5	-5	26*
Cc1ccc2nc(-c3cccc(N)c3)oc2c1	2	3	3	4	4	-1
CC1CC(C)CN(C(=O)COC(=O)/C=C/c2ccco2)C1 (configuration not stated)	1	6	10	3	6	6
CC(=O)N(C)c1ccc(N=Cc2cc3c(cc2[N+](=O)[O-])OCO3)cc1	7	28	6	10	3	4
N#Cc1ccc(CCc2ccccc2)[nH]c1=O	nt	-3	2	6	3	4

Screening data deposited in PubChem BioAssay by The Scripps Research Institute Molecular Screening Center.
